By IC50 is commonly meant the midpoint of a concentration-inhibition curve. The low end stands for inhibition by little substance, the high end for a need for much substance.

In this experiment the test system is K562. Kind of experiment: In vitro cytotoxicity tested against human chronic leukemia K562 cells. It counts as functional, cell-based. The essentials:
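Human K562 chronic myeloid leukaemia cells, kept in log-phase suspension in RPMI 1640 with 10% horse serum at 37 °C, 5% CO2. Seeded at 600 cells/well and given continuous drug exposure for 5 days. Growth was read by MTT absorbance at 540 and 640 nm. Inhibition of growth was plotted against concentration, in triplicate at each concentration.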

For `O=C1C=C(N2CC2)C(=O)C(Br)=C1N1CC1`, the 50% inhibitory concentration (IC50) was 7.3 nM.

`CC1=C(N2CC2)C(=O)C(Cl)=C(N2CC2)C1=O` gave an IC50 of 76 nM.

The molecule `CC1=CC(=O)C(N2CC2)=C(C)C1=O` registered an IC50 of 476 nM.

In turn, `O=C1C=C(N2CC2)C(=O)C(I)=C1N1CC1` displayed an IC50 of 12.6 nM.

As for `CC1=C(C)C(=O)C(N2CC2)=CC1=O`, it took 239 nM to reach half-maximal inhibition (IC50).

Regarding `Cc1ccc(C2=C(N3CC3)C(=O)C=C(N3CC3)C2=O)cc1`, the half-inhibitory concentration (IC50) was 4.8 nM.

In turn, `O=C1C(Cl)=C(N2CC2)C(=O)C(Cl)=C1N1CC1` registered an IC50 of 46 nM.

Regarding `O=C1C=C(N2CC2)C(=O)C(c2ccc(Oc3ccccc3)cc2)=C1N1CC1`, half-maximal inhibition (IC50) required 170 nM.

`O=C1C(Br)=C(N2CC2)C(=O)C(Br)=C1N1CC1` returned an IC50 of 42 nM.

Take `O=C1C(N2CC2)=C(N2CC2)C(=O)C(N2CC2)=C1N1CC1`: 5.8 nM corresponded to half-maximal inhibition (IC50).

As for `O=C1C=C(N2CC2)C(=O)C(c2ccccc2)=C1N1CC1`, the IC50 amounted to 3.1 nM.

`O=C1C(F)=C(N2CC2)C(=O)C(F)=C1N1CC1`: half-maximal inhibition (IC50) was put at 10 nM.

`CC1=CC(=O)C(N2CC2)=CC1=O` came in with an IC50 of 216 nM.

For `O=C1C(I)=C(N2CC2)C(=O)C(I)=C1N1CC1`, the half-inhibitory concentration (IC50) came to 50 nM.

`CC1=C(N2CC2)C(=O)C(C)=C(N2CC2)C1=O` registered a half-maximal inhibitory concentration (IC50) of 1.8 nM.

On to `O=C1C(F)=C(N2CC2)C(=O)C(N2CC2)=C1F`, for which the IC50 is 39 nM.

`OCC/N=C1C(O)=C(N2CC2)/C(=N\CCO)C(O)=C/1N1CC1` returned an IC50 of 158 nM.

Molecule `O=C1C=C(N2CC2)C(=O)C(Cl)=C1N1CC1` displayed an IC50 of 5.3 nM.

Turning to `O=C1C=C(N2CC2)C(=O)C=C1N1CC1`, half-maximal inhibition (IC50) was put at 8.3 nM.

`O=C1C(c2ccccc2)=C(N2CC2)C(=O)C(c2ccccc2)=C1N1CC1` came in with an IC50 of 67 nM.

Take `CCOC(=O)NC1=C(N2CC2)C(=O)C(NC(=O)OCC)=C(N2CC2)C1=O` [DIAZIQUONE]: the IC50 worked out at 63 nM.

On to `O=C1C=C(N2CC2)C(=O)C(N2CC2)=C1N1CC1` [TRIAZIQUONE], for which the IC50 is 2.9 nM.

(Values after ChEMBL document CHEMBL1130405, “Cross-linking and sequence specific alkylation of DNA by aziridinyl quinones. 2. Structure requirements for sequence selectivity” (J Med Chem, 1997).)
